Screening data: PubChem, several laboratories
UCH37 DUB inh – blocks the human deubiquitinase UCH37 | purified proteasome/UCH37, Ub-AMC cleavage fluorescence | AID 588478 | 330,000 compounds, 0.33% hits | inhibition, % (test concentration not listed) | Q9Y5K5;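 active = mean inhibition over replicate wells above about 20%, limit read from the data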
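Reagent: Ub-AMC substrate; assay system: Proteasome-associated human UCH37 deubiquitinase; controls: no-proteasome and no-compound wells; read-out: % inhibition of Ub-AMC cleavage fluorescence; timing: 30 min preincubation with enzyme, 25 min cleavage at room temperature; signal: AMC fluorescence from Ub-AMC cleavage, excitation 355 nm, emission 460 nm; buffer or medium: Tris-HCl pH 7.4 plus ovalbumin, ATP-MgCl2, DTT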
ATG4B inhibitor – ATG4B (human) cysteine protease inhibition; Q9Y4P1; ATG4B cleavage of LC3-PLA2, NBD-HPC fluorescence, 1 h; inhibition, % at 8.33 µM; 340,000 compounds, 0.51% hits; AID 504462; in the data active = inhibition above about 40%
TbMetRS inhib – blocks T. brucei methionyl-tRNA synthetase activity; 360,000 compounds, 0.4% hits; purified T. brucei MetRS, ATP depletion, Kinase-Glo luminescence; AID 624268; inhibition, % at 11.9 µM;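 active = inhibition above a per-plate cutoff of the control wells' mean inhibition plus 3 SD, cut at about 5.5% in these data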
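Dosing: 11.9 µM single point; system: parasite MetRS enzyme; technique: luminescence of leftover ATP; times: 15 min enzyme-compound preincubation, 2 h reaction, 10 min detection, 25 °C; replicates: each compound tested once; read-out basis: percent inhibition relative to median high and low control wells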
Rin1-Abl PPI inh – blocks binding of human Rin1 to Abl; TR-FRET Rin1/Abl binding, biochemical; 360,000 compounds, 0.4% hits; P00519+Q13671; inhibition, % at 7.35 µM; in the data active = inhibition above about 5%, passing the limit was not always enough
TbMetRS confirm – Trypanosoma brucei MetRS inhibition confirmed; shares compounds with TbMetRS inhib; T. brucei MetRS enzyme, luminescence (ATP depletion); inhibition, % at 11.9 µM; 1,400 compounds, 93% hits; in the data active = inhibition above about 7%
Jurkat tox – kills Jurkat cells in T. brucei MetRS counterscreen; shares compounds with TbMetRS inhib; Jurkat cells viability, ATP luminescence; inhibition, % at 8.3 µM; 1,400 compounds, 12% hits; in the data active = inhibition above about 15%
Tb MetRS inh FP – inhibits T. brucei methionyl tRNA synthetase in orthogonal FP test; 1,400 compounds, 44% hits; purified T. brucei MetRS, fluorescence polarization; shares compounds with TbMetRS inhib; inhibition, % at 11.9 µM; in the data active = inhibition above about 17%
Of the large screens only hits and unclear results are named; the others gave an inactive call (follow-up assays come after a bar, where shown). Only some compounds are listed: those with a hit (about 1.4% of all), similar ones and a draw of the others.

O=C(CCCNC(=O)c1ccc(Cl)cc1)Nc1ccc(Br)cc1	TbMetRS inhib 9.1 | TbMetRS confirm 60.4 | Jurkat tox inactive | Tb MetRS inh FP 43.1
O=C(Cn1cnc(S(=O)(=O)N2CCCC2)c1)Nc1cccc(Br)c1	TbMetRS inhib 14.4 | TbMetRS confirm 36.2 | Jurkat tox inactive | Tb MetRS inh FP inactive
Nc1cc(N)nc(SCC(=O)NCc2ccco2)n1	none
Cc1ccc2[nH]c(=O)c(CN(Cc3ccccc3)C(=S)NCCCN(C)C)cc2c1	TbMetRS inhib 7.0 | TbMetRS confirm 17 | Jurkat tox 17 | Tb MetRS inh FP inactive
CN(C)c1ccc(S(=O)(=O)NCC(=O)N2CCN(S(=O)(=O)c3cccc(F)c3)CC2)cc1[N+](=O)[O-]	none
COc1ccc(N2CCC(CNC(=O)Nc3cccc(OC)c3)C2)cc1 (stereo not given)	none
N#CCC(=O)Nc1ccc(C(=O)NCCC(c2ccccc2)c2ccccc2)cc1	none
Nc1ncnc2nc(SCc3ccc(Cl)cc3Cl)[nH]c12	TbMetRS inhib 12.5 | TbMetRS confirm 32.4 | Jurkat tox 15.5 | Tb MetRS inh FP inactive
C/C(CCc1ccc2c(c1)OCO2)=N\NC(=O)c1ccccc1	none (no result: UCH37 DUB inh)
Cc1ccccc1-n1cc(-c2ccc(Br)cc2)nc1SCC(N)=O	TbMetRS inhib 28.6 (no result: UCH37 DUB inh) | TbMetRS confirm 39.1 | Jurkat tox inactive | Tb MetRS inh FP 23.2
Cc1cccc(NC(=O)CCNC(=O)c2ccc(Br)cc2)c1	TbMetRS inhib 30.7 | TbMetRS confirm 55.5 | Jurkat tox inactive | Tb MetRS inh FP 69.9
CC(C)[N+]1=C2C=CC=CC=C2SC12C([N+](=O)[O-])=CC(=[N+]([O-])[O-])C=C2[N+](=O)[O-] (stereo not given)	none
CCCCNC(=S)N(CCN(CC)CC)Cc1cc2cc3c(cc2[nH]c1=O)OCCO3	none
CC1Cc2ccccc2N1c1ncnc(N)c1[N+](=O)[O-] (stereo not given)	none
O=C(Nc1ccc(O)c2c(=O)cc(-c3ccccc3Cl)oc12)c1ccc(Cl)c(Cl)c1	none
Cc1ccc(C2=NS(=O)(=O)N(C)C(C(=O)NCc3ccc(F)cc3)=C2)cc1	TbMetRS inhib 9.8 | TbMetRS confirm 17 | Jurkat tox inactive | Tb MetRS inh FP inactive
O=C(NC1CCCCC1)c1ccc([N+](=O)[O-])cc1	none
O=C(Cn1cccn1)N1CCCC(N2CCN(c3ccccc3F)CC2)C1 (stereo not given)	none (no result: UCH37 DUB inh)
CCNC(=S)NNC(=O)c1ccc(S(=O)(=O)NCc2ccco2)cc1	TbMetRS inhib 6.2 | TbMetRS confirm 25.4 | Jurkat tox inactive | Tb MetRS inh FP inactive
N#C/C(=C/c1ccccc1[N+](=O)[O-])c1nc(C2CC2)cs1	none
O=C(COc1ccccc1)NCC1CCCO1 (stereo not given)	none
c1ccc2[nH]c(NCc3ccc4c(c3)OCO4)nc2c1	TbMetRS inhib 18.0 | TbMetRS confirm 30.4 | Jurkat tox inactive | Tb MetRS inh FP inactive
O=C(NCc1nc2ccccc2[nH]1)C1=C[C@@H](c2ccc(Br)cc2)C[C@@H](OCCCCO)O1	TbMetRS inhib 84.8 | TbMetRS confirm 104.5 | Jurkat tox inactive | Tb MetRS inh FP 105.7
O=C(NCc1nc2ccccc2[nH]1)C1=C[C@@H](c2ccc(Br)cc2)C[C@@H](OCc2ccc(CO)cc2)O1	TbMetRS inhib 78.6 | TbMetRS confirm 101.4 | Jurkat tox inactive | Tb MetRS inh FP 84.1
Cc1ccc2[nH]c(=O)c(CN(CC3CCCO3)C(=S)Nc3ccccc3)cc2c1 (stereo not given)	TbMetRS inhib 6.1 | TbMetRS confirm 48 | Jurkat tox inactive | Tb MetRS inh FP 27
Nc1nc2ccccc2n1CCOc1ccc(F)cc1	TbMetRS inhib 49 | TbMetRS confirm 72 | Jurkat tox 17 | Tb MetRS inh FP 45
CCCCn1c(SCC(=O)NC2CCCC2)nc2ccccc2c1=O	none
NC(=O)c1ccc(NC(=O)COC(=O)c2ccc3ccccc3n2)cc1	none
COc1cccc(C2C3=C(N=c4s/c(=C\c5cccc(O)c5)c(=O)n42)c2ccccc2CC3)c1OC (stereo not given)	none (no result: UCH37 DUB inh)
OCCN(/C=N/c1nc(-c2ccc(Br)cc2)cs1)CCO	none (no result: UCH37 DUB inh)
COc1cccc(/C(O)=C/c2nc3ccc(C(=O)NCCc4cccc(C)c4)cc3[nH]c2=O)c1	TbMetRS inhib 7.4 | TbMetRS confirm 6.6 | Jurkat tox 15.1 | Tb MetRS inh FP inactive
CCc1ccc(NC(=O)C2CC(=O)N=C(N)S2)cc1 (stereo not given)	none
O=C(O)c1ccc(CSc2nnc(COc3ccc(Cl)cc3Cl)o2)cc1	TbMetRS inhib 47.6 | TbMetRS confirm 59.9 | Jurkat tox inactive | Tb MetRS inh FP 35.2
COc1cccc(CN2CCN(S(=O)(=O)c3ccc(NC(C)=O)cc3)CC2)c1OC	none
Clc1ccc(-n2cccc2)cn1	none
CCN(C(=O)CSC1=Nc2ccccc2C2CC=NN12)C1CCS(=O)(=O)C1 (stereo not given)	none
COc1cc2[nH]c3c(=O)n(CCN4CCOCC4)cnc3c2cc1OC	none
COc1cc(C=O)ccc1OCc1cccc(Br)c1	none
CS(=O)(=O)n1nc(-c2ccc(Cl)cc2)nc1SCc1ccccc1	TbMetRS inhib 6.7 | TbMetRS confirm inactive | Jurkat tox inactive | Tb MetRS inh FP inactive
O=C(NCc1nc2ccccc2[nH]1)C1=C[C@H](c2coc3ccccc3c2=O)C[C@H](OCCCCO)O1	TbMetRS inhib 16.6 | TbMetRS confirm 52.7 | Jurkat tox inactive | Tb MetRS inh FP 18.3
c1ccc(CNc2nc3ccccc3[nH]2)cc1	TbMetRS inhib 25.7 | TbMetRS confirm 34.9 | Jurkat tox inactive | Tb MetRS inh FP 19.9
Cc1nc2c(C(=O)NCc3ccccc3)c[nH]n2c(=O)c1Cl	none
CCc1n[nH]c(=S)n1/N=C/c1ccc(NC(C)=O)cc1	none (no result: UCH37 DUB inh)
CCSc1nnc(NC(=O)CSc2nc3c(c(=O)n2CC)SC(C)C3)s1 (stereo not given)	none
O=C(Cn1nnc2ccccc2c1=O)NCCc1ccc(Cl)cc1Cl	TbMetRS inhib 6.5 | TbMetRS confirm 34.4 | Jurkat tox inactive | Tb MetRS inh FP inactive
COc1ccc2[nH]c(=O)c(CN(C(C)=O)C3CCCCC3)cc2c1	TbMetRS inhib 9.6 | TbMetRS confirm 15 | Jurkat tox inactive | Tb MetRS inh FP inactive
O=C1CC(N(CCc2ccccc2)C(=S)Nc2ccccc2)C(=O)N1c1ccc(F)cc1 (stereo not given)	TbMetRS inhib 23 | TbMetRS confirm 32 | Jurkat tox inactive | Tb MetRS inh FP inactive
O=C(OCC(=O)c1c[nH]c2ccccc12)c1ccc([N+](=O)[O-])s1	TbMetRS inhib 10.4 | TbMetRS confirm 22.6 | Jurkat tox inactive | Tb MetRS inh FP inactive
